Data published in ChEMBL document CHEMBL1150426, “New C5-alkylated indolobenzazepinones acting as inhibitors of tubulin polymerization: cytotoxic and antitumor activities” (J Med Chem, 2008).

Legend:
[1] = tested on: KB; experiment: Cytotoxicity against human KB cells after 72 hrs; type: functional, cell-based
Summary of the method: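 KB cells in EMEM (4.5 g/L glucose, 10% FCS, 1% glutamine) seeded 5 × 10³/well, dosed after 24 h with compound in DMSO (<0.1%). 72 h exposure, then resazurin 2 h; fluorescence ex 560/em 590 nm. IC50 = 50% fluorescence decrease versus untreated; triplicate.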

[2] = Inhibition of sheep brain tubulin polymerization; set-up: species or system Ovis aries
Summary of the method: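 Sheep brain tubulin (about 2–3 mg/mL), purified by two assembly–disassembly cycles, in 0.1 M MES, 0.5 mM MgCl₂, 1 mM EGTA, 1 mM GTP, pH 6.6. Assembly followed by turbidity at 350 nm, 37 °C.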

[3] = tested on: MDA-MB-231; experiment: Antiproliferative activity against human MDA-MB-231 cells after 72 hrs; type: functional, cell-based; settings: MDA-MB-231, 72 h
Summary of the method: (§1)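 Cells were seeded at 5 × 10³ per well and cultured for 24 h. Test compound in DMSO (under 0.1%) was then added for 72 h. Resazurin was added for 2 h, and fluorescence was read at ex 560 nm / em 590 nm. IC50 was taken as the concentration giving a 50% fall in fluorescence versus untreated cells. Runs were done in triplicate.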

[4] = tested on: HCT-116; experiment: Antiproliferative activity against human HCT116 cells after 72 hrs; type: functional, cell-based; settings: HCT-116, 72 h; summary of the method: as §1
[5] = tested on: B16-F10; experiment: Antiproliferative activity against mouse B16F10 cells after 72 hrs; type: functional, cell-based; settings: B16-F10, 72 h; summary of the method: as §1
[6] = Antitumor activity against human U87 tumor transplanted in chick chorio-allantoic membrane assessed as reduction of tumor volume at 10 uM after 4 days; type: functional, U-87MG ATCC; set-up: scale not given: the % may be the effect or the level left
Summary of the method: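 U87 glioma cells (5 × 10⁶ in 20 µL medium) grafted on chick CAM on embryonic day 10; size-matched tumors grouped on day 2. 20 µL drug at 10 µM applied locally once daily, days 3–6 of tumor growth; controls got solvent. Volume V = 4/3πr³ from length and width, six tumors per group.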

[7] = tested on: MDA-MB-435; experiment: Antiproliferative activity against human MDA-MB-435 cells after 72 hrs; type: functional, cell-based; settings: MDA-MB-435, 72 h; summary of the method: as §1

Row | SMILES | IC50 [1] [nM] | IC50 [2] [nM] | further results
1 | CC1c2ccccc2-c2c(n(C)c3ccccc23)C(=O)N1C (configuration not stated) | 28000 |  | 
2 | CC1NC(=O)c2c(c3ccccc3n2C)-c2ccccc21 (racemic) | 7000 |  | 
3 | CCC1NC(=O)c2[nH]c3ccc(F)cc3c2-c2ccccc21 (racemic) | 500 | 3600 | 
4 | CC1NCc2[nH]c3ccccc3c2-c2ccccc21 (racemic) | 12000 |  | 
5 | C[C@@H]1NC(=O)c2[nH]c3ccccc3c2-c2ccccc21 | 80 | 1900 | 
6 | COc1cc2c(c(OC)c1OC)-c1ccc(OC)c(=O)cc1[C@@H](NC(C)=O)CC2 [COLCHICINE] | 20 |  | IC50 [3]: 70 nM; IC50 [4]: 40 nM; IC50 [5]: 29 nM; Activity [6]: 50%; IC50 [7]: 40 nM
7 | CCCC1NC(=O)c2[nH]c3ccccc3c2-c2ccccc21 (racemic) | 32 | 2000 | 
8 | O=C1NCc2ccccc2-c2c1[nH]c1ccccc21 | 550 |  | 
9 | CC1NC(=O)c2[nH]c3ccccc3c2-c2ccccc21 (racemic) | 280 |  | 
